Data set [1] in a line: Half life in mouse liver microsomes. Type of data set: ADME, Microsome. On the technique in general: Microsomes from liver hold many membrane-bound enzymes, among them those of drug oxidation.
Data set [2] addresses T1, 11-beta-hydroxysteroid dehydrogenase 1 (Mus musculus, UniProt P50172). The experiment in a line: Inhibition of mouse 11beta-HSD1 expressed in CHO cells […] incubated for 30 mins prior to substrate addition measured after 120 mins by chemiluminescence assay in presence of 10% human serum. Type of data set: cell-based. Put shortly: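 Cell-based assay with 10% (v/v) human serum in the culture medium. Run in duplicate, with 11-point 2-fold dilutions giving the IC50. Lower threshold was 10 nM.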

For data set [3], the target named is T1, 11-beta-hydroxysteroid dehydrogenase 1. Description: Inhibition of mouse 11beta-HSD1 expressed in CHO cells […] incubated for 30 mins prior to substrate addition measured after 120 mins by chemiluminescence assay. Type of data set: cell-based. Put shortly:
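Cell-based assay run in duplicate. Compounds were tested as 11-point 2-fold dilutions, and IC50 was derived. Lower assay threshold was 10 nM.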

Data set [4] in a line: Half life in human liver microsomes. Type of data set: ADME, Microsome.
Data set [5] concerns Mus musculus. The experiment in a line: Ex vivo inhibition of 11beta-HSD1 in C57B16 mouse epididymal fat assessed as conversion of [3H]-cortisone to [3H]-cortisol at 10 mg/kg, po after 5 hrs by HPLC analysis relative to vehicle-treated control. Type of data set: functional. Put shortly:
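Mice were dosed orally at 10 mg/kg. Epididymal fat was collected 5 h after dosing for the ex vivo readout.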

The target of data set [6] is 11-beta-hydroxysteroid dehydrogenase 1 (Homo sapiens, UniProt P28845). Description: Inhibition of human 11beta-HSD1 expressed in CHO cells using cortisone as substrate incubated for 30 mins prior to substrate addition measured after 120 mins by chemiluminescence assay.
11-beta-hydroxysteroid dehydrogenase 1 (Homo sapiens, UniProt P28845), sequence (P28845 whole entry): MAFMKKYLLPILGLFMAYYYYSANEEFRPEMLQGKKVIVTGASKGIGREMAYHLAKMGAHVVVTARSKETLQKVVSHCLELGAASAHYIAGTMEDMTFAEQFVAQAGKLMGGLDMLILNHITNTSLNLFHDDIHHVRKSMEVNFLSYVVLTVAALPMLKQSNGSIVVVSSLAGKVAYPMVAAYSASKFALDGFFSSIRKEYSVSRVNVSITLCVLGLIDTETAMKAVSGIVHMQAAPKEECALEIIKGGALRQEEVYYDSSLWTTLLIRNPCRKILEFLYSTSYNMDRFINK
Data set [7] in a line: Oral bioavailability in C57B6 mouse at 10 mg/kg. Type of data set: ADME, organism-based. To be noted: in vivo. Put shortly:
(§1)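 Male C57B6 mice. IV dose of 2 mg/kg in 50% DMSO/50% PEG200. Oral dose of 10 mg/kg in 2% Tween/0.5% methyl cellulose in water. Values are PK parameters from the iv and po arms.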

Data set [8] in a line: AUC in C57B6 mouse at 2 mg/kg, iv. The data set is classed as ADME, organism-based. Further details: dose 2 mg/kg, route intravenous. To be noted: plasma. Put shortly: as §1
The nature of data set [9]: Tmax in C57B6 mouse at 10 mg/kg, po. The data set is classed as ADME, organism-based. Details: dose 10 mg/kg, route oral. The note with it: in vivo. Put shortly:
as §1

The nature of data set [10]: Cmax in C57B6 mouse at 10 mg/kg, po. The data set is classed as ADME, organism-based. Details: dose 10 mg/kg, route oral. To be noted: in vivo. The method, boiled down: as §1
Data set [11] concerns the target T2, 11-beta-hydroxysteroid dehydrogenase type 2 (Homo sapiens, UniProt P80365).
T2 sequence (P80365 whole entry): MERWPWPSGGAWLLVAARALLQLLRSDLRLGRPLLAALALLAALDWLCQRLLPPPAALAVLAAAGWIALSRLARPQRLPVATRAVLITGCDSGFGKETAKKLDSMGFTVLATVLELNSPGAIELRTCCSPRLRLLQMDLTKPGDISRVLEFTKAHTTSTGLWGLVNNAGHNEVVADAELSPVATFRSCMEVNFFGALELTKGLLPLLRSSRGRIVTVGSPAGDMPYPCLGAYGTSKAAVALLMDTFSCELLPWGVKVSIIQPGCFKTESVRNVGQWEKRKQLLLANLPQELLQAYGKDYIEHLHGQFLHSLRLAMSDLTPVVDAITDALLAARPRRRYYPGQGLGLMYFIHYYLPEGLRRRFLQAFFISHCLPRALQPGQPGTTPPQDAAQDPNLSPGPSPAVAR
Description: Inhibition of human 11beta-HSD2 expressed in CHO cells using […] as substrate incubated for 30 mins prior to substrate addition measured after 120 mins by scintillation counting analysis. Type of data set: cell-based.

Data set [12] can be described thus: Clearance in C57B6 mouse at 2 mg/kg, iv. The data set is classed as ADME, organism-based. Details: dose 2 mg/kg, route intravenous. To be noted: in vivo. Put shortly:
as §1

A short description of data set [13]: Volume of distribution at steady state in C57B6 mouse at 2 mg/kg, iv. Type of data set: ADME, organism-based. Details: dose 2 mg/kg, route intravenous. The note with it: in vivo, read-out: Vdss. The method, boiled down: as §1
Data set [14] can be described thus: AUC in C57B6 mouse at 10 mg/kg, po. The data set is classed as ADME, organism-based. Details: dose 10 mg/kg, route oral. To be noted: plasma. Put shortly: as §1
The nature of data set [15]: Half life in C57B6 mouse at 2 mg/kg, iv. Type of data set: ADME, organism-based. Details: dose 2 mg/kg, route intravenous. The note with it: in vivo. Put shortly:
as §1

Data set [16] deals with Cytochrome P450 2C9 (Homo sapiens, UniProt P11712). The experiment in a line: Inhibition of CYP2C9 (unknown origin). Type of data set: ADME.
Cytochrome P450 2C9, sequence (P11712 whole entry): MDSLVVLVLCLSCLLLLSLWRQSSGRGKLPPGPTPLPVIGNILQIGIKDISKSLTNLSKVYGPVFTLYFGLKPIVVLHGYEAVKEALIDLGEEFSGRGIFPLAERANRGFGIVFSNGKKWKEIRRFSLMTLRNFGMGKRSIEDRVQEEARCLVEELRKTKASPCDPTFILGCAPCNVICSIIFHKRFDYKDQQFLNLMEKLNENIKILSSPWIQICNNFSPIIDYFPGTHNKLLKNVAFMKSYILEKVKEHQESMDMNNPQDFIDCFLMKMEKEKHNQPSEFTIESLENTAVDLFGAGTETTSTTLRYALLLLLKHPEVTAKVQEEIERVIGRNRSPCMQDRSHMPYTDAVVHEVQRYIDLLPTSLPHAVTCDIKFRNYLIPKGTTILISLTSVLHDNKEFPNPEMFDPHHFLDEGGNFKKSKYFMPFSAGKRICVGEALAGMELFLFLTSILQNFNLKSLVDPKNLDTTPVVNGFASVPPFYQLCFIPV
Data set [17] can be described thus: Half life in C57B6 mouse at 10 mg/kg, po. The data set is classed as ADME, organism-based. Details: dose 10 mg/kg, route oral. To be noted: in vivo. The method, boiled down: as §1
The species entered for data set [18] is Mus musculus. Description: Toxicity in C57B6 DIO mouse assessed as body weight gain at after 31 days. To be noted: in vivo, po, 744 h.

The structures appear in SMILES notation.

T1 sequence (P50172 whole entry): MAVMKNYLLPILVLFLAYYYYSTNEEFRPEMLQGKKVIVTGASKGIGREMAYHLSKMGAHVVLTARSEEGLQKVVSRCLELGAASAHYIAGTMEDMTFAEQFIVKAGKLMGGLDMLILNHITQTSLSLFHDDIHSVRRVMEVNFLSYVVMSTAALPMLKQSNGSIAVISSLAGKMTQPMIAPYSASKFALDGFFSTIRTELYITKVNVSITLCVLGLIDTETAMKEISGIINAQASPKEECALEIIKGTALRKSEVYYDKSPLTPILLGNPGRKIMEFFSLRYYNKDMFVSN

As to `C[C@@H]1CN(c2ccc(F)cc2C(F)(F)F)CCN1S(=O)(=O)c1cn(C)c(C(C)(O)C(F)(F)F)n1` (some centres not stated), the half-life (commonly how long it takes for the measured level to halve) in [1] came out at 30 min; in data set [4], 10 min. The IC50 (commonly the concentration that gives 50% inhibition) in [2] is 18 nM; in data set [3], 77 nM. Also, the inhibition in vivo (usually the percentage by which the read-out fell short of the control) at 10 mg/kg in data set [5] is 33%.

Consider `C[C@@H]1CN(c2ccc(F)cc2C(F)(F)F)CCN1S(=O)(=O)c1nc(C(C)(O)C(F)(F)F)n(C)n1` (some centres not stated), for which the values for the half-life in data set [1] and in [4] were 23 min and 10 min, respectively. Also, the IC50 came out at 1390 nM in data set [2] and 165 nM in [3]. Also, the inhibition in vivo at 10 mg/kg in data set [5] is 38%.

With `C[C@@H]1CN(c2ccc(F)cc2C(F)(F)F)CCN1S(=O)(=O)c1ccc(C(C)(O)C(F)(F)F)s1` (some centres not stated), the values for the half-life in data set [1] and in data set [4] were 17 min and greater than 30 min, respectively. Also, the results for the IC50 in data set [6], in [2] and in data set [3] were 15 nM, 10 nM and 10 nM, respectively. Moreover, the inhibition in vivo at 10 mg/kg in [5] was 44%.

Turning to `C[C@@H]1CN(c2ccc(F)cc2C(F)(F)F)CCN1S(=O)(=O)c1ccc([C@@](C)(O)C(F)(F)F)s1`, the bioavailability (commonly dose-corrected exposure relative to a reference, in per cent) in data set [7] worked out at 19%. Besides, the results for the AUC in data set [8] and in data set [14] were 3590 ng·h/mL and 3400 ng·h/mL, respectively. In addition, the Tmax (in general, the time from dosing to the highest level) in [9] is 30 min. In [10], the peak level (Cmax) was 449 ng/mL. The IC50 in data set [11] was greater than 100000 nM; in [6], 17 nM; in data set [2] it was 10 nM; in [3], 10 nM. In addition, the figures for the half-life in [1], in [15] and in data set [4] were 17 min, 570 min and greater than 30 min, respectively. In addition, in [12], the clearance (in general, the rate of elimination divided by the concentration) amounted to 9 mL/min/kg. Also, the Vd in data set [13] was 5.8 L/kg. Further, the inhibition in vivo at 10 mg/kg in data set [5] was 80%.

As for `C[C@@H]1CN(c2ccc(F)cc2C(F)(F)F)CCN1S(=O)(=O)c1ccc([C@](C)(O)C(F)(F)F)s1`, the half-life in data set [1] and in [4] was greater than 30 min throughout. The IC50 in data set [6], in data set [2] and in data set [3] was 10 nM in each case. Besides, in data set [5], the inhibition in vivo at 10 mg/kg worked out at 5%.

As to `C[C@@H]1CN(c2ccc(C(N)=O)cc2C(F)(F)F)CCN1S(=O)(=O)c1ccc([C@@](C)(O)C(F)(F)F)s1`, the half-life in data set [1] and in data set [4] was 17 min in each case. In data set [5], the inhibition in vivo at 10 mg/kg was determined as 87%. The “inhibition (INH)” value in data set [16] is “Active”.

As for `C[C@@H]1CN(c2ccc(C(N)=O)cc2C(F)(F)F)CCN1S(=O)(=O)c1ccc([C@](C)(O)C(F)(F)F)s1`, the half-life in [1] was 17 min; in [4], 10 min. The inhibition in vivo at 10 mg/kg in data set [5] came to 86%. In addition, the “inhibition (INH)” value in [16] is listed as “Active”.

Take `C[C@@H]1CN(c2ccc(F)cc2C(F)(F)F)CCN1S(=O)(=O)c1ccc([C@@](O)(C(N)=O)C(F)(F)F)cc1`: the results for the half-life in data set [1] and in data set [4] were 30 min and 10 min, respectively. For the same compound, the IC50 in [2] is 48 nM; in [3] it was 40 nM. In data set [5], the inhibition in vivo at 10 mg/kg is less than 10%.

With `C[C@@H]1CN(c2ccc(F)cc2C(F)(F)F)CCN1S(=O)(=O)c1ccc([C@](O)(C(N)=O)C(F)(F)F)cc1`, the figures for the half-life in data set [1] and in data set [4] were 30 min and 27 min, respectively. Moreover, the IC50 in data set [2] is 41 nM; in [3] it was 20 nM. Also, the inhibition in vivo at 10 mg/kg in data set [5] was less than 10%.

Consider `C[C@@H]1CN(c2ccc(F)cc2C(F)(F)F)CCN1S(=O)(=O)c1cccc([C@@](O)(C(N)=O)C(F)(F)F)c1`, for which the bioavailability in [7] worked out at 46%. In addition, the values for the AUC in data set [8] and in data set [14] were 6130 ng·h/mL and 14000 ng·h/mL, respectively. The Tmax in data set [9] was 120 min. Further, the highest level in data set [10] (Cmax) was 1550 ng/mL. For the same compound, the IC50 in data set [11] was greater than 100000 nM; in data set [6] it was 23 nM; in data set [2], 10 nM; in data set [3], 10 nM. The half-life was 30 min in data set [1], 168 min in [17], 252 min in [15] and 18 min in data set [4]. The clearance in data set [12] worked out at 5.4 mL/min/kg. Also, the Vd in data set [13] came out at 1.8 L/kg. Also, the inhibition in vivo at 10 mg/kg in data set [5] was found to be 82%.

Turning to `C[C@@H]1CN(c2ccc(F)cc2C(F)(F)F)CCN1S(=O)(=O)c1cccc([C@](O)(C(N)=O)C(F)(F)F)c1`, the half-life in data set [1] and in data set [4] was less than 2 min throughout. Moreover, the results for the IC50 in data set [6], in [2] and in data set [3] were 51 nM, 10 nM and 10 nM, respectively. For the same compound, in [5], the inhibition in vivo at 10 mg/kg is 38%.

As to `C[C@@H]1CN(c2ccc(F)cc2C(F)(F)F)CCN1S(=O)(=O)c1ncc([C@@](O)(C(N)=O)C(F)(F)F)s1`, the figures for the half-life in data set [1] and in data set [4] were 18 min and 21 min, respectively. The inhibition in vivo at 10 mg/kg in data set [5] is 83%.

For `C[C@@H]1CN(c2ccc(F)cc2C(F)(F)F)CCN1S(=O)(=O)c1ncc([C@](O)(C(N)=O)C(F)(F)F)s1`, the half-life in data set [1] was greater than 30 min; in data set [4], 19 min. Moreover, the inhibition in vivo at 10 mg/kg in [5] turned out to be 17%.

With `C[C@@H]1CN(c2ccc(F)cc2C(F)(F)F)CCN1S(=O)(=O)c1ccc([C@](O)(C(N)=O)C(F)(F)F)s1`, the half-life in [1] and in [4] was 18 min throughout. Moreover, the results for the IC50 in data set [6], in [2] and in [3] were 145 nM, 10 nM and 10 nM, respectively. Moreover, in [5], the inhibition in vivo at 10 mg/kg was 50%.

`C[C@@H]1CN(c2ccc(F)cc2C(F)(F)F)CCN1S(=O)(=O)c1ccc(C(O)(c2nnc[nH]2)C(F)(F)F)s1` (some centres not stated): the half-life in data set [1] came to 26 min. Besides, the inhibition in vivo at 10 mg/kg in data set [5] was 57%.

Turning to `CN(CCOc1ccc(CC2SC(=O)NC2=O)cc1)c1ccccn1` (configuration not stated) [ROSIGLITAZONE], in [18], the Activity entry is “Non-toxic”.

For the origin of these results see ChEMBL document CHEMBL2321820, “Discovery of HSD-621 as a Potential Agent for the Treatment of Type 2 Diabetes” (ACS Med Chem Lett, 2013).
